Test results as given in ChEMBL document CHEMBL5226344, “A Chemical Strategy for Intracellular Arming of an Endogenous Broad-Spectrum Antiviral Nucleotide” (J Med Chem, 2021).
Blank lines part the entries; values can stand above or below the molecule they belong to. Active and inactive are the calls of the source. The rule behind the calls is not given here.

Assays:
West Nile virus [1] = test: (§1) Antiviral activity against West Nile virus infected in human Huh-7 cells assessed as reduction in virus-induced cytopathic effect at 0.1 to 1 mM cells were pretreated with compound for 24 hrs followed by drug removal and subsequent viral infection for 1 hr and later incubated with compound and measured at 3 days post-infection; format: functional, organism-based; settings: dose 0.1-1 mM, time 3.0 day
How it was run: (§2)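 Cells grown in DMEM with 2% FBS, pretreated 24 h before confluency with media containing 0, 0.1 or 1 mM compound (diluted from DMSO stocks). Media removed, WNV (2003 crow isolate) added at MOI 0.1 for 1 h, then washed 3x with HBSS. Drug-containing overlay applied, 37°C, 5% CO2, 3 days. Media harvested, titre by plaque titration, triplicate. One-way ANOVA with Dunnett's test.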

Vero = test: Cytotoxicity against African green monkey Vero cells assessed as reduction in cell viability at 0.1 to 1 mM incubated for 2 days by Alamar Blue assay; format: toxicity, cell-based; settings: chlorocebus sabaeus, 48 h, 1000 µM, dose 0.1-1 mM, time 2 day
How it was run: (§3)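 HUH7 (2,000 cells/well) or Vero (1,500 cells/well) seeded in 10% FBS medium, 24 h; serially diluted compound added (final DMSO 0.5%); incubated 2 or 5 days; Alamar blue added 2 h before read; fluorescence minus no-cell background, normalized to DMSO control; technical triplicates, at least three biological replicates.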

Huh-7 = test: Cytotoxicity against human Huh-7 cells assessed as reduction in cell viability at 0.1 to 1 mM incubated for 2 days by Alamar Blue assay; format: toxicity, cell-based; settings: huh-7, 48 h, 1000 µM, dose 0.1-1 mM, time 2 day; how it was run: as §3
West Nile virus [2] = test: as §1, with “African green monkey Vero” for “human Huh-7”; format: functional, organism-based; settings: dose 0.1-1 mM, time 3.0 day
[3] = Drug metabolism in human Huh-7 cells expressing HINT1 assessed as ddhCTP level at 100 uM incubated for 24 hrs measured per 5 million cells by mass spectrometry (Rvb <0.01 nmol); settings: huh-7, 24 h
West Nile virus [4] = test: as §1, with “Huh7.5” for “Huh-7”; format: functional, organism-based; settings: dose 0.1-1 mM, time 3.0 day; how it was run: as §2
Zika virus [5] = test: (§4) Competitive inhibition of Zika virus RNA-dependent RNA polymerase assessed as chain termination by measuring inhibition of full length RNA production in presence of 10 uM CTP by primer extension assay based PAGE analysis
How it was run: (§5)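 Purified ZIKV NS5 RdRp (1 μM), E. coli-expressed ubiquitin fusion with C-terminal His tag. Assembled 30 min at 30 °C with pGGC RNA primer, 20-nt RNA template, ATP, GTP and [α-32P]-ATP in HEPES pH 7.5 buffer with Mg2+. Started with UTP, 10 μM CTP and ddhCTP 0–5000 μM, 5 min, EDTA quench. Full-length RNA scored by denaturing 23% PAGE. IC50 from curve fits, 3 independent repeats.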

[6] = as §4; how it was run: as §5
Zika virus [7] = test: Antiviral activity against Zika virus PRABC59 infected in African green monkey Vero cells assessed as reduction in virus-induced cytopathic effect at 0.1 to 1 mM cells were pretreated with compound for 24 hrs followed by drug removal and subsequent viral infection for 1 hr and later incubated with compound and measured at 4 days post-infection; format: functional, organism-based; settings: dose 0.1-1 mM, time 5.0 day
[8] = Cytotoxicity against African green monkey Vero cells assessed as cell viability at 1 mM incubated for 5 days by Alamar Blue assay; format: toxicity, cell-based; settings: chlorocebus sabaeus, time 5 day, read-out: Activity; how it was run: as §3
[9] = Cytotoxicity against human Huh-7 cells assessed as cell viability at 1 mM incubated for 5 days by Alamar Blue assay; format: toxicity, cell-based; settings: time 5 day, read-out: Activity; how it was run: as §3
West Nile virus [10] = test: (§6) Antiviral activity against West Nile virus infected in human Huh7.5 cells assessed as log reduction in plaque forming units at 1 mM cells were pretreated with compound for 24 hrs followed by drug removal and subsequent viral infection for 1 hr and later incubated with compound and measured at 3 days post-infection; format: functional; settings: time 4 day
How it was run: (§7)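 Cells in 24-well plates (2% FBS medium) pretreated 24 h with compound in medium (0, 0.1, 1 mM), medium removed, infected at MOI 0.1 for 1 h, washed three times, overlaid with drug-containing medium; 37°C, 5% CO2 for 3 days (WNV, 2003 crow isolate) or 4 days (ZIKV PRABC59); supernatant titered by plaque assay; triplicates; one-way ANOVA with Dunnett's test.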

Zika virus [11] = test: as §6, with “against Zika” for “against West Nile”, “virus PRABC59” for “virus”, “at 0.1” for “at 1”, “at 4” for “at 3”; format: functional; set-up: dose or concentration left out as unconfirmed; settings: time 5 day
[12] = Drug metabolism in human Huh-7 cells transfected with HINT1 assessed as intracellular concentration of ddhCTP at 100 uM incubated for 24 hrs by mass spectrometry; format: ADME, cell-based; settings: huh-7, 24 h
[13] = Apparent permeability across apical to basolateral side in human Caco-2 cells at 2 to 10 uM incubated for 2 hrs […]; format: ADME, cell-based; settings: dose 2-10 µM
How it was run: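 Caco-2 monolayers grown 21-28 days; compound at 2 or 10 μM in HBSS/10 mM HEPES pH 7.4 (DMSO <1%); 2 h at 37°C, 5% CO2; donor and receiver quantified by LC-MS against internal standard; monolayer integrity by Lucifer Yellow; Papp from receiver accumulation rate, volume, area 0.0804 cm2 and initial donor concentration.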

[14] = Metabolic stability of the compound in human plasma assessed as parent compound remaining at 2 uM measured upto 2 hrs by LC-MS analysis; format: ADME, cell-free
How it was run: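 Pooled human plasma (3 male, 3 female), pH 7.4, spiked to 2 μM final; 37°C; sampled at 0, 10, 30, 60, 120 min; quenched with MeCN:MeOH containing tolbutamide and labetalol; LC-MS peak-area ratio versus internal standards, percent remaining relative to t0; propantheline as positive control.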

West Nile virus [15] = test: as §6, with “Huh-7” for “Huh7.5”; format: functional; settings: time 4 day; how it was run: as §7
Zika virus [16] = test: as §6, with “against Zika” for “against West Nile”, “virus PRABC59” for “virus”, “human Huh-7” for “human Huh7.5”, “at 0.1” for “at 1”, “at 4” for “at 3”; format: functional; settings: time 5 day; how it was run: as §7
[17] = Stability of the compound in simulated gastric fluid assessed as parent compound remaining at 200 uM measured after 6 hrs by LC-MS/MS analysis; format: physicochemical; settings: read-out: Stability

Drug metabolism [3]: 0.13 nmol
SMILES: Nc1ccn([C@@H]2OC(CO)=C[C@H]2O)c(=O)n1
Activity (West Nile virus [1]): inactive
Activity (Vero): Non-Toxic
Activity (Huh-7): Non-Toxic
Activity (West Nile virus [2]): inactive
Activity (West Nile virus [4]): inactive

SMILES: Nc1ccn([C@@H]2OC(COP(=O)(O)OP(=O)(O)OP(=O)(O)O)=C[C@H]2O)c(=O)n1
inhibition (Zika virus [5]): Dose-Dependent Effect
IC50 [6]: 320 µM

SMILES: CC(C)OC(=O)[C@H](C)N[P@@](=O)(OCC1=C[C@@H](O)[C@H](n2ccc(N)nc2=O)O1)Oc1ccccc1
Activity (Zika virus [7]): inactive
viability at 120 h, 1000 µM [8]: > 60%
viability at 120 h, 1000 µM [9]: > 60%
Activity (West Nile virus [10]): >4 log10PFU/ml
Activity (Zika virus [11]): >1 log10PFU/ml
Activity (Vero): Non-Toxic
Drug metabolism [12]: > 1 mM
Activity (Huh-7): Non-Toxic
Papp A→B at 2 h, up to 10 µM [13]: 0.03 ×10⁻⁶ cm/s
Stability [14]: > 87%
Activity (West Nile virus [15]): >4 log10PFU/ml
Activity (West Nile virus [2]): inactive
Activity (Zika virus [16]): >1 log10PFU/ml
remaining at 6 h, 200 µM [17]: 76%
Drug metabolism [3]: 3.8 nmol
